Test results as given in PubChem BioAssay.
Records with an inconclusive call do not appear.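 The calls were made as follows, unless noted: active = viability increase at or above a cutoff of the median across tested compounds plus 3 SD (cut at about 8.5% in these data, passing the limit was not always enough); inconclusive = some gains above the cutoff, reason not given; inactive = the rest.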

Assays:
[1] = OD615 S. cerevisiae growth inhibition, permissive medium, pilot counter-assay, permissive growth control for S. cerevisiae lifespan shortening project (AID 705;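 active = growth inhibition above 25% in both replicates, a cutoff set 3 SD above the mean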); conditions: OD615, 24 h, at 10 µM, hits give high values
Summary of the method: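 Material: engineered DeaD yeast; Compound: one dose 10 µM, DMSO 0.25% final; Detection: absorbance (optical density) at 615 nm; Buffer or medium: permissive raffinose/galactose medium; Timing: 24 h exposure, 30 °C.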

[2] = Restrictive medium S. cerevisiae growth inhibition, OD615, pilot screen of yeast lifespan reduction project, restrictive growth control (AID 706;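 active = growth inhibition above a set limit, 3 SD over mean compound inhibition, in both replicates, cut at about 43% in these data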;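 also: modified DeaD lifespan yeast strain shifted to restrictive glucose medium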); conditions: OD615, 48 h, at 10 µM, hits give high values
Summary of the method: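 Buffer or medium: restrictive glucose medium (CSMM-D); test system: modified S. cerevisiae; doses: single dose of 10 µM compound final, 0.25% DMSO; schedule: 48 h compound exposure at 30 °C; detection: absorbance (optical density) measured at 615 nm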

[3] = viability gain of MRP-1-high H69AR cells under doxorubicin, pilot screen, MRP-1 activator project, CellTiter-Glo, duplicate (AID 807); conditions: H69AR viability with doxorubicin, CellTiter-Glo luminescence; at 10 µM; hits give high values;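 also: compound pretreatment 18-22 h then 72 h combined with doxorubicin; 0% = doxorubicin alone and 100% = vehicle without doxorubicin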
[4] = growth suppression of beta-catenin knockout HCT116, pilot screen, human colon tumor cells (AID 823;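 active = cell viability at or below a set limit in both duplicate runs, the limit being the all-compound median minus 4 SD, cut at about 23% in these data, passing the limit was not always enough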;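 also: 0% = wells killed by 20 µM Hyamine and 100% = untreated DMSO cell wells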); conditions: CellTiter-Glo, 60 h, at 10 µM, hits give low values
[5] = growth suppression of PTEN-deleted HCT116, pilot screen, cell-based, HCT116 clonal line, CellTiter-Glo (AID 824;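 active = viability at or below 27.92% in each of two runs, the all-compound median minus 4 SD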;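 also: 0% = 20 µM Hyamine control and 100% = vehicle cell control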); conditions: 60 h, at 10 µM, hits give low values
[6] = inhibitors of the yeast RAM network, pilot screen, dse1pr::URA3 reporter, 5-FOA selection (AID 869;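 active = inhibition over a set limit, the all-compound mean plus 3 SD, in both replicate runs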;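 also: 0% = DMSO wells with no growth and 100% = 10 µM 1-NA-PP1 with full growth; RAM network block rescues cells from 5-FOA so hits raise OD615 growth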); conditions: S. cerevisiae dse1pr::URA3 5-FOA growth, OD615, 2 d; at 10 µM; hits give high values; strain carries analog-sensitive mutant Cbk1 kinase
[7] = RAM signaling pathway blockade in yeast – S. cerevisiae, Pdr1DBD-CYC8 efflux-inhibited sensitized strain, primary screen (AID 1298;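 active = RAM network inhibition above 8.4% in each of two replicates, 3 SD over the compound average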;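 also: 0% = DMSO untreated cells without growth and 100% = 10 µM 1-NA-PP1 full growth; higher means more yeast growth rescued from 5-FOA killing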); conditions: S. cerevisiae cbk1-as DSE1-URA3 strain, 5-FOA growth OD615, 2 d; at 50 µM; hits give high values

CCOc1ccc(Nc2cc(C)nc3nc(C)nn23)cc1
inactive: growth inhibition [1] -10.9% | growth inhibition [2] 5.96% | viability increase [3] -3.11% | viability [4] 110% | viability [5] 93.9% | inhibition [6] 0.67% | RAM network inhibition [7] 2.62%

O=C(CNC(=O)c1ccco1)OCC(=O)c1ccccc1
inactive: growth inhibition [1] -8.55% | growth inhibition [2] 3% | viability increase [3] -1.3% | viability [4] 97.3% | viability [5] 94.3% | inhibition [6] 0.98% | RAM network inhibition [7] 0.92%

COc1ccc(N(CC(=O)NCc2ccccc2OC)S(=O)(=O)c2c(C)nn(C)c2C)cc1
inactive: growth inhibition [1] -12.2% | growth inhibition [2] -16.1% | viability increase [3] -3.37% | viability [4] 99.6% | viability [5] 95.6% | inhibition [6] 0.135% | RAM network inhibition [7] 2.29%

CCCc1cc(C(=O)N2CCN(C(c3ccccc3)c3ccccc3)CC2)no1
inactive: growth inhibition [1] -10.9% | growth inhibition [2] -6.91% | viability increase [3] 4.46% | viability [4] 98.7% | viability [5] 90.9% | inhibition [6] 0.485% | RAM network inhibition [7] 5.99%

CCCC(=O)NCCCc1nc2ccccc2n1CCC
inactive: growth inhibition [1] -2.54% | growth inhibition [2] -20.1% | viability increase [3] -1.65% | viability [4] 102% | viability [5] 95.1% | inhibition [6] 1.56% | RAM network inhibition [7] 3.21%

CCOC(=O)Cn1c(=O)oc2cc(S(=O)(=O)NC3CCCc4ccccc43)ccc21 (stereo not drawn)
inactive: growth inhibition [1] -9.8% | growth inhibition [2] -15.4% | viability increase [3] -0.67% | viability [4] 88.3% | viability [5] 92.2% | inhibition [6] 4.13% | RAM network inhibition [7] 3.75%

Cn1c(=O)oc2cc(S(=O)(=O)N3CCC(C(=O)N4CC=C(c5ccccc5)CC4)CC3)ccc21
inactive: growth inhibition [1] -0.22% | growth inhibition [2] 4.63% | viability increase [3] 0.15% | viability [4] 98.9% | viability [5] 94.8% | inhibition [6] 0.01% | RAM network inhibition [7] 6.76%

COc1ccccc1-n1c(SC)nc(O)cc1=O
inactive: growth inhibition [1] 1.24% | growth inhibition [2] -7.61% | viability increase [3] 0.84% | viability [4] 105% | viability [5] 99% | inhibition [6] 2.01% | RAM network inhibition [7] 4.2%

O=C(NCc1ccccc1)c1ccc(CN2CCOCC2)cc1
inactive: growth inhibition [1] 7.58% | growth inhibition [2] 2.15% | viability increase [3] -0.24% | viability [4] 100% | viability [5] 104% | inhibition [6] 0.89% | RAM network inhibition [7] 9.41%

COc1cc(NC(=O)c2cc3ccccc3o2)c(OC)cc1Cl
inactive: growth inhibition [1] -7.12% | growth inhibition [2] -6.08% | viability increase [3] -4.12% | viability [4] 80.7% | viability [5] 73.6% | inhibition [6] 3.16% | RAM network inhibition [7] 9.24%

COc1cc(C(=O)NCC(c2ccco2)N2CCCC2)ccc1OCc1c(C)noc1C (stereo not drawn)
inactive: growth inhibition [1] 0.045% | growth inhibition [2] -23.7% | viability increase [3] -4.73% | viability [4] 82.7% | viability [5] 83.8% | inhibition [6] 1.03% | RAM network inhibition [7] 3.83%

Cn1c(Cn2c(=O)sc3ccccc32)nnc1SCC(=O)NC1CCCCC1
inactive: growth inhibition [1] -17% | growth inhibition [2] -24.8% | viability increase [3] -0.4% | viability [4] 97.6% | viability [5] 98% | inhibition [6] 0.415% | RAM network inhibition [7] 1.06%

Cc1ccc(C)c(SCC(=O)OCC(=O)c2ccco2)c1
inactive: growth inhibition [1] -21.2% | growth inhibition [2] -14.6% | viability increase [3] -3.35% | viability [4] 88.9% | viability [5] 91.6% | inhibition [6] 0.705% | RAM network inhibition [7] 2.26%

O=C(C1CCN(S(=O)(=O)c2cccc3cccnc23)CC1)N1CCCC1
inactive: growth inhibition [1] 11.8% | growth inhibition [2] 7.97% | viability increase [3] -3.23% | viability [4] 97% | viability [5] 87.9% | inhibition [6] 1.52% | RAM network inhibition [7] 0.06%

O=C(CCCOc1ccccc1)n1nnc2ccccc21
inactive: growth inhibition [1] -10.8% | growth inhibition [2] -9.88% | viability increase [3] -1.21% | viability [4] 98.9% | viability [5] 100% | inhibition [6] 0.75% | RAM network inhibition [7] 0.05%

Cc1nnc(NC(=O)c2oc3cc(C)c(C)cc3c2C)s1
inactive: growth inhibition [1] -3.77% | growth inhibition [2] -4.99% | viability increase [3] -0.05% | viability [4] 105% | viability [5] 99.8% | inhibition [6] 1.64% | RAM network inhibition [7] 5.7%

Cc1csc(NC(=O)CNS(=O)(=O)c2cccs2)n1
inactive: growth inhibition [1] -4.12% | growth inhibition [2] -18.9% | viability increase [3] -2.55% | viability [4] 93.4% | viability [5] 86.8% | inhibition [6] 0.795% | RAM network inhibition [7] 2.18%

O=C(c1ccccc1Cl)N1CCC(c2nc3c(nnn3Cc3ccco3)c(=O)[nH]2)CC1
inactive: growth inhibition [1] -6.62% | growth inhibition [2] -11.1% | viability increase [3] -4.32% | viability [4] 92.5% | viability [5] 87.3% | inhibition [6] 0.69% | RAM network inhibition [7] 3.74%

CCCCCCNC(=O)C(C(=O)OCC)C1CCCCC1 (stereo not drawn)
inactive: growth inhibition [1] -4.1% | growth inhibition [2] -1.5% | viability increase [3] -1.52% | viability [4] 84% | viability [5] 82.2% | inhibition [6] 0.15% | RAM network inhibition [7] 3.88%

N#C/C(=C(/O)CN1C(=O)c2ccccc2C1=O)c1nc2ccccc2[nH]1
inactive: growth inhibition [1] -9.93% | growth inhibition [2] -4.08% | viability increase [3] 0.55% | viability [4] 100% | viability [5] 94.4% | inhibition [6] 4.51% | RAM network inhibition [7] 4.04%

NC(=O)c1ccsc1NC(=O)C1CC1
inactive: growth inhibition [1] -0.315% | growth inhibition [2] 0.175% | viability increase [3] -2.38% | viability [4] 103% | viability [5] 100% | inhibition [6] 1.22% | RAM network inhibition [7] 0.32%

CCCCN(C(=O)NC(=O)Nc1nc2ccc(OC)cc2s1)S(C)(=O)=O
inactive: growth inhibition [1] -2.28% | growth inhibition [2] -3.95% | viability increase [3] -0.44% | viability [4] 92.6% | viability [5] 103% | inhibition [6] -0.04% | RAM network inhibition [7] 1.09%

O=C(NCc1cccnc1)c1cnn2ccccc12
inactive: growth inhibition [1] -7.88% | growth inhibition [2] -0.235% | viability increase [3] -1.28% | viability [4] 106% | viability [5] 90.9% | inhibition [6] 1.62% | RAM network inhibition [7] 0.38%

COc1ccc(C2CC(c3ccc(F)cc3)Nc3nc(N)nn32)cc1OC (stereo not drawn)
inactive: growth inhibition [1] -0.9% | growth inhibition [2] 4.9% | viability increase [3] -0.13% | viability [4] 102% | viability [5] 92.4% | inhibition [6] 1.21% | RAM network inhibition [7] 7.75%
